Laboratory results published in ChEMBL document CHEMBL1649157, “Intracellular activity of antibiotics against Staphylococcus aureus in a mouse peritonitis model” (Antimicrob Agents Chemother, 2009).
In brackets after ≈: the same amount, converted by molar mass. Activity calls are given as the source filed them. No cut-off for these calls is given here.

Legend:
Staphylococcus aureus [1] = assay: Antibacterial activity against Staphylococcus aureus E19977 infected in NMRI mouse assessed as log reduction in intracellular bacterial cfu in peritoneum at 10 to 200 mg/kg, sc administered 2 hrs after infection measured after 4 hrs; type: functional, organism-based
How it was run: (§1)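 Dose–response in i.p.-infected NMRI mice (mucin adjuvant). Single doses of 200, 60, 30, 20 or 10 mg/kg were given 2 h after inoculation, with 4–16 mice per group. Peritoneal wash was sampled 4 h later and split by lysostaphin/centrifugation into total, extra- and intracellular counts, then expressed as Δlog10 CFU/ml against log dose. Vehicle controls were plotted as 0.3 mg/kg. Hill fit (variable slope); static dose interpolated.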

Staphylococcus aureus [2] = assay: Antibacterial activity against Staphylococcus aureus E19977 infected in NMRI mouse assessed as log reduction in intracellular bacterial cfu in peritoneum at 60 mg/kg, sc administered as single dose 2 hrs after infection measured after 4 hrs; type: functional, organism-based; set-up: dose 60 mg/kg
How it was run: (§2)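 NMRI mice were infected i.p. with S. aureus E19977 in 5% mucin. A single dose (60 mg/kg or 10 mg/kg) was given 1, 2 or 3 h after inoculation, four mice per group. Peritoneal wash was sampled after 4 h of treatment and separated into total, extracellular and intracellular counts by lysostaphin/centrifugation. Δlog10 CFU/ml was calculated against vehicle-treated mice infected for the same time (5, 6 or 7 h).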

Staphylococcus aureus [3] = assay: Bactericidal activity against Staphylococcus aureus E19977 assessed as log reduction in cfu at 1.5 mg/liter upto 24 hrs by time-kill study; type: functional
How it was run: (§3)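 Clinical bacteremia isolate (penicillin-resistant, methicillin-susceptible). Exponential-phase bacteria were placed in an in vitro kinetic model that simulates drug elimination without changing the inoculum. The starting drug level matched the human free peak serum concentration after a single dose, with simulated human elimination half-life. Samples were taken at 0, 2, 4, 6, 8, 12 and 24 h, with growth controls in each run.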

Staphylococcus aureus [4] = assay: Bactericidal activity against Staphylococcus aureus E19977 assessed as log reduction in cfu at 2 mg/liter after 12 hrs by time-kill study; type: functional; how it was run: as §3
Staphylococcus aureus [5] = assay: Antibacterial activity against Staphylococcus aureus E19977 by Etest; type: functional
Staphylococcus aureus [6] = assay: Bactericidal activity against Staphylococcus aureus E19977 assessed as log reduction in cfu at 9 mg/liter after 24 hrs by time-kill study; type: functional, organism-based
How it was run: (§4)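 In vitro kinetic model simulating antibiotic elimination without inoculum change. Exponential-phase E19977 was added at a final 10^6.3 CFU/ml. Starting drug concentration matched the human free peak, with the human half-life simulated. Samples were plated on 5% blood agar at 0, 2, 4, 6, 8, 12 and 24 h, with growth controls in each run. Results are shown as mean and range, n = 2.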

Staphylococcus aureus [7] = assay: Antibacterial activity against Staphylococcus aureus E19977 infected in NMRI mouse assessed as log reduction in extracellular bacterial cfu in peritoneum at 60 mg/kg, sc administered as single dose 1 hr after infection measured after 4 hrs; type: functional, organism-based; set-up: dose 60 mg/kg; how it was run: as §2
Staphylococcus aureus [8] = assay: Antibacterial activity against Staphylococcus aureus E19977 infected in NMRI mouse assessed as log reduction in extracellular bacterial cfu in peritoneum at 60 mg/kg, sc administered as single dose 3 hrs after infection measured after 4 hrs; type: functional, organism-based; set-up: dose 60 mg/kg; how it was run: as §2
Staphylococcus aureus [9] = assay: Antibacterial activity against Staphylococcus aureus E19977 infected in NMRI mouse assessed as log reduction in extracellular bacterial cfu in peritoneum at 200 mg/kg, sc administered 2 hrs after infection measured after 4 hrs; type: functional, organism-based; set-up: dose 200 mg/kg; how it was run: as §1
Staphylococcus aureus [10] = assay: Antibacterial activity against Staphylococcus aureus E19977 infected in NMRI mouse assessed as log reduction in bacterial cfu in peritoneum at 60 mg/kg, sc administered as single dose 3 hrs after infection measured after 4 hrs; type: functional, organism-based; set-up: dose 60 mg/kg; how it was run: as §2
Staphylococcus aureus [11] = assay: Bactericidal activity against Staphylococcus aureus E19977 assessed as log reduction in cfu at 20 mg/liter after 24 hrs by time-kill study; type: functional, organism-based; how it was run: as §4
Staphylococcus aureus [12] = assay: Bactericidal activity against Staphylococcus aureus E19977 assessed as log reduction in cfu at 1.5 mg/liter after 24 hrs by time-kill study; type: functional, organism-based; how it was run: as §4
Serum = assay: Protein binding in human serum at 1000 mg, po; type: ADME, organism-based; conditions: in vivo
Staphylococcus aureus [13] = assay: Antibacterial activity against Staphylococcus aureus E19977 infected in NMRI mouse assessed as log reduction in bacterial cfu in peritoneum at 10 to 200 mg/kg, sc administered 2 hrs after infection measured after 4 hrs; type: functional, organism-based; how it was run: as §1

Cc1onc(-c2c(Cl)cccc2Cl)c1C(=O)N[C@@H]1C(=O)N2[C@@H]1SC(C)(C)[C@@H]2C(=O)O [DICLOXACILLIN]
Activity (Staphylococcus aureus [1]): Dose-dependent effect | Activity (Staphylococcus aureus [2]): Active | FC (Staphylococcus aureus [3]): 2 | FC (Staphylococcus aureus [4]): 2 | MIC (Staphylococcus aureus [5]): 0.5 µg/mL (≈ 1.06 µM) | Activity (Staphylococcus aureus [6]): inactive | Activity (Staphylococcus aureus [7]): Active | Activity (Staphylococcus aureus [8]): inactive | Activity (Staphylococcus aureus [9]): Active | Activity (Staphylococcus aureus [10]): inactive | Activity (Staphylococcus aureus [11]): inactive | Activity (Staphylococcus aureus [12]): inactive | Activity (Serum): 95% | Activity (Staphylococcus aureus [13]): Dose-dependent effect
